Activity calls are given as the source filed them. No cut-off for these calls is given here.
Legend:
[1] = Toxicity in 24 hrs post fertilized zebrafish embryo assessed as malformation of spine curvature at 50 uM measured after 24 hrs by microscopic analysis; design: species or system Danio rerio; conditions: in vivo
In short: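 Zebrafish embryos raised in an automated housing system at 28 °C to 24 hpf, then exposed for 24 h to test agent at 50 μM in vehicle (1% DMSO in water). Digoxin and cycloheximide at 50 μM served as positive controls, with an untreated control. Morphology was then inspected and photographed by light microscopy.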

[2] = molecular target: Sodium/potassium-transporting ATPase (Homo sapiens) (UniProt P05023+P14415+P05026+P50993+P54709+P13637+Q13733+P54710); test: Inhibition of Na+/K+ ATPase pump in human DU145 cells assessed as increase in intracellular calcium level at 50 uM measured after 5 hrs by Fura-2/AM dye based fluorescence assay; assay type: cell-based
In short: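 DU-145 cells at 1×10^4 per well treated 5 h (0–50 μM), DMSO/water negative control; medium removed, loaded with 5 μM fura-2 AM then 2.5 mM probenecid; intracellular Ca2+ from emission 510 nm ratio at 340/380 nm excitation; two independent experiments.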

[3] = Toxicity in 24 hrs post fertilized zebrafish embryo assessed as developmental delay at 50 uM measured after 24 hrs by microscopic analysis; design: species or system Danio rerio; conditions: in vivo
In short: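 Embryos raised at 28 °C to 24 hpf, then exposed to 50 μM in 1% DMSO in water (vehicle control) for 24 h; larvae examined and photographed by light microscopy for developmental morphology.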

| SMILES | Activity [1] | inhibition [2] | Activity [3] |
| --- | --- | --- | --- |
| C[C@H]1O[C@@H](O[C@H]2[C@@H](O)C[C@H](O[C@H]3[C@@H](O)C[C@H](O[C@H]4CC[C@@]5(C)[C@H](CC[C@@H]6[C@@H]5C[C@@H](O)[C@]5(C)[C@@H](C7=CC(=O)OC7)CC[C@]65O)C4)O[C@@H]3C)O[C@@H]2C)C[C@H](O)[C@@H]1O [DIGOXIN] | Toxic | Active |  |
| C[C@@H]1C[C@@H]([C@H](O)CC2CC(=O)NC(=O)C2)C(=O)[C@@H](C)C1 [CYCLOHEXIMIDE] |  |  | Toxic |

From ChEMBL document CHEMBL4334445, “Caspase-Dependent Apoptosis in Prostate Cancer Cells and Zebrafish by Corchorusoside C from Streptocaulon juventas” (J Nat Prod, 2019)
